# Bioassay records: PubChem, several laboratories
# Hits are enriched below; roughly 12% of the tested compounds scored in any of these assays.
# Cl transport mod – KCC2 cotransporter modulators, thallium flux, primary screen, cell-based, HEK293 KCC2, FluoZin-2 fluorescence, MLSMR; B-score of Tl+ flux slope (higher = more flux/activation; lower = inhibition) at 10 µM; Solute carrier family 12 member 5 (Homo sapiens), Q9H2X9; 2.2% of 190,000 active; KCC2 cells, thallium flux FluoZin-2 fluorescence;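 active = thallium flux slope and its plate-corrected score both differing from the plate sample mean at a set confidence after two filtering rounds, in either direction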;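 note: slope of fluorescence scaled to starting intensity during 10 to 20 s after thallium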
# ROMK mod – ROMK potassium channel modulators, primary screen, cell-based, thallium flux, MLSMR library | Tet-inducible ROMK, thallium flux fluorescence; actives lie on both sides | B-score at 10 µM | 2% of 130,000 active | AID 1918, 2009;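 active = signal ratio slope over the read window, or its plate-corrected B-score, at least 3 SD from the plate mean, either direction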;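 note: B-score of the F/F0 ratio slope over 7 to 12 s after thallium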
# Target sequence (P48048 whole entry, looked up): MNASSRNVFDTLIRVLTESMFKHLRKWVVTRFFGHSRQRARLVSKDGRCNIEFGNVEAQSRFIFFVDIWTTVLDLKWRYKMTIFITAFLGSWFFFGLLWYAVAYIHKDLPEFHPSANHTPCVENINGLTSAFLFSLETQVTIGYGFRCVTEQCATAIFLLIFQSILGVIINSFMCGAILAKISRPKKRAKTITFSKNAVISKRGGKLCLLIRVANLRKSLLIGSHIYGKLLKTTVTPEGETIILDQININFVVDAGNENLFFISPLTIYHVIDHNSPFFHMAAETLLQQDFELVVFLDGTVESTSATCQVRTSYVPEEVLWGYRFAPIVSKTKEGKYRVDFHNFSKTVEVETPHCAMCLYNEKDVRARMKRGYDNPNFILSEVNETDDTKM
# Lmaj promast – Leishmania major promastigote growth inhibition, primary screen; Leishmania major promastigotes, resazurin fluorescence viability; inhibition, % at 10 µM; 9% of 200,000 active; in the data active = inhibition above about 50%;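 note: promastigotes grown with compound for 44 hours at 28 °C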
# WT yeast gro inh – growth inhibition of WT strain, primary screen, mitochondrial fusion inhibitor project, WT and mutant strains, chemical genetic. inhibition, % at 10 µM. mitochondrial fusion phenotypic screen. 2.1% of 190,000 active. AID 1362, 2008; in the data active = inhibition above about 58%; tested in S. cerevisiae
# Diaphorase inh – diaphorase inhibitors and chemical oxidizers, primary screen, counter-screen for diaphorase-coupled primary assays, biochemical, uHTS, resorufin fluorescence; 0.69% of 190,000 active; AID 1217, 2008; inhibition, % at 20 µM; diaphorase resazurin-to-resorufin fluorescence, NADH, 16 min; bacterial (C. kluyveri) enzyme, not human;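 active = primary screen inhibition at 20 µM above a set limit, cut at about 50% in these data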;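 note: plate controls were DMSO with full reaction for no effect and wells lacking NADH for full effect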
#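 Test system: Clostridium kluyveri diaphorase enzyme / Quantity: diaphorase at 0.14 U/mL in enzyme working solution / Incubation: 16-min room-temperature incubation before reading / Benchmarks: NADH-free wells as positive control, DMSO-only neutral wells / Signal: resorufin fluorescence 544/590 nm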
# Diaphorase act – compounds boosting diaphorase resazurin reduction – biochemical, uHTS, resorufin fluorescence, counter-screen for diaphorase-coupled primary assays, primary screen; activation factor at 20 µM; Diaphorase/resazurin coupled assay, 16 min; stronger effect = higher value; 1 = vehicle wells, 0 = NADH-free wells; 0.005% of 190,000 active; AID 1229, 2008;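 active = diaphorase activity raised at least twofold by the compound at 20 µM; inactive = activation factor below 2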
#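 Measured by – red resorufin fluorescence at 544/590 nm excitation/emission · Test system – Clostridium kluyveri diaphorase, purified enzyme · Incubation – reaction time 16 min, room temperature · Buffer or medium – 50 mM HEPES pH 7.4 with 4.542 mM MgCl2, 0.005% Tween 20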
# An asterisk follows results filed as active; x = no result given.
SMILES,Cl transport mod,ROMK mod,Lmaj promast,WT yeast gro inh,Diaphorase inh,Diaphorase act
O=S(=O)(CCSc1nc2ccccc2o1)c1nc2ccccc2s1,-0.67,x,98*,13,20,0.8
C=C(C)CNC(=O)CCc1nnc(Cc2cccc(C(F)(F)F)c2)o1,0.57,0.48,-4,-10,x,x
COc1ccccc1N1CCN(C(=O)c2cc(N3C(=O)C4C5CCC(C5)C4C3=O)ccc2Cl)CC1 (centres undefined),0.32,-3.1,89*,-32,8,0.9
NS(=O)(=O)c1ccc(NCc2cc(Cl)ccc2OCc2ccc(F)cc2)cc1,-1.5,-0.11,54*,13,20,0.8
Cc1ccc2nc(N/N=C\c3ccc([N+](=O)[O-])o3)nc(-c3ccccc3)c2c1,-2,-0.44,98*,68,17,0.8
Cc1cccc(NC2=Nc3ccccc3N3C2=Nc2c(c(C)nn2-c2ccccc2)C3c2ccc(O)c(O)c2)c1 (centres undefined),0.69,x,-7,19,27,0.7
Cc1cc2nn(-c3cccc4ccccc34)nc2cc1N,-0.54,-0.37,3,7,78*,0.2
O=c1[nH]c(CN2CCN(c3ccccn3)CC2)nc2c(Br)cc(Br)cc12,0.27,x,x,x,x,x
Nc1nonc1-c1nc2ccccc2n1CC(=O)Nc1ccccc1,1.4,x,x,x,x,x
Cc1ccc2nc(NC3=NCN(Cc4ccc5c(c4)OCO5)CN3)nc(C)c2c1,x,x,100*,x,x,x
Cc1ccc2cc(C(c3nnnn3Cc3ccccc3)N3CCN(c4ccccc4)CC3)c(=O)[nH]c2c1 (centres undefined),x,0.17,93*,-9,39,0.6
COc1ccccc1NC(=O)/C=C1\SCC(=O)N1C,0.8,0.43,100*,1,6,0.9
Cc1nn(C)c(C)c1/C=C/C(=O)c1cccs1,-1,x,72*,20,x,x
CC(C)(C)NC(=O)Cn1c(=O)oc2cc(S(=O)(=O)N3CCc4ccccc43)ccc21,0.37,x,98*,-9,9,0.9
COC(=O)CSc1ccc(S(=O)(=O)N2CCOCC2)cc1[N+](=O)[O-],0.75,x,-7,-11,13,0.9
COC(=O)c1c(C(=O)OC)c(-c2cccc(Cl)c2)n2c1CS(=O)C2 (centres undefined),0.11,0.6,-2,-9,9,0.9
COCCNC(=O)/C(C#N)=C/c1cc(Br)c(O)c(OC)c1,-0.0063,-0.34,12,-18,3,1
CCc1ccc(NC(=S)N2CCNC(=O)C2CC(=O)OC)cc1 (centres undefined),0.11,-0.42,-8,-3,7,0.9
COc1ccc(C(C(=O)NC(C)(C)C)N(Cc2ccc(C)cc2)C(=O)CCC(=O)Nc2cc(C)on2)cc1 (centres undefined),0.82,-1.5,94*,-1,1,1
O=C(NCc1ccncc1)C(=O)N/N=C/c1cccnc1,0.68,0.2,-8,20,13,0.9
C=C(C)Cn1c(CCCNC(=O)C(C)(C)C)nc2ccccc21,-2.3,x,9,2,-5,1
COc1cc(SC)ccc1C(=O)Nc1c(C)cccc1C,-0.2,0.22,27,12,-13,1.1
O=C(Nc1cccs1)OCCN1CCN(Cc2ccccc2)CCC1=O,0.042,-0.54,-6,-4,-1,1
Cc1onc(-c2c(F)cccc2Cl)c1C(=O)N1CCN(c2ncccn2)CC1,-0.22,0.24,-7,-1,22,0.8
Cc1ccc(-n2[nH]c(C)c(C=Nc3ccc(S(=O)(=O)N4CCOCC4)cc3)c2=O)c(C)c1,0.13,0.98,52*,13,15,0.8
SMILES,Cl transport mod,ROMK mod,Lmaj promast,WT yeast gro inh,Diaphorase inh,Diaphorase act
NNc1nc2c(-c3ccc(F)cc3)nnn2c2ccccc12,-0.0028,-0.0014,97*,34,37,0.6
CCOC(=O)c1ccc(NC(=O)Nc2ccc(OC)c(OC)c2)cc1,-1.1,-0.31,58*,5,16,0.8
Cc1csc2ncnc(NC3CCN(Cc4ccccc4)CC3)c12,-0.11,x,x,x,x,x
O=c1[nH]c(CN2CCN(c3ccccc3)CC2)nc2scc(-c3ccccc3)c12,0.22,-0.042,67*,33,21,0.8
CC(Sc1nncs1)C(=O)NCC(=O)Nc1ccc(F)c(F)c1F (centres undefined),1.3,0.046,-5,-12,5,1
CC1=CC(C)(C)Nc2ccc(OC(=O)CN3C(=O)CCC3=O)cc21,0.071,x,100*,-16,23,0.8
Nc1cc([N+](=O)[O-])ccc1O,-0.097,0.88,98*,-4,8,0.9
Cc1ccc2ncnc(Nc3ccc(C)c(C)c3)c2c1,0.1,0.45,73*,37,12,0.9
COc1cc(/C=C2/SC(=S)N(C)C2=O)ccc1OC(=O)c1ccco1,0.78,x,-1,-9,10,0.9
CC1=NNC(=O)/C1=C\c1cn(-c2ccccc2)nc1-c1ccc(Cl)cc1,0.24,x,101*,11,14,0.9
O=C(COc1ccc(Br)cc1)N/N=C1\SCC(=O)N1c1ccc(F)cc1,-0.82,0.84,-7,0,5,1
COc1cccc(NC(=S)N(Cc2ccccn2)Cc2ccccc2Cl)c1,-0.4,0.00066,62*,68*,7,0.9
Cc1ccc2c(N)c(C)ccc2c1,x,x,-6,-1,23,0.8
CCC(NC(=O)c1ccccc1NC(=O)c1ccc(OC)cc1)C(=O)N1CCCC1 (centres undefined),1.3,0.44,1,-8,5,0.9
CC1=NC(Nc2nc(C)c3ccccc3n2)=NC(C)(C)C1,-0.037,x,98*,24,2,1
CCOC(=O)NC(=O)COC(=O)Cc1cc(OC)c(OC)c(OC)c1,x,-0.29,1,0,20,0.8
O=C(c1cc2ccccc2o1)N(C1CC1)C1(C(=O)Nc2ccccc2)CCCC1,0.14,-0.17,39,72*,14,0.9
COc1ccc(OCC#CCN2CC(C)OC(C)C2)cc1 (centres undefined),-0.62,0.065,57*,2,13,0.9
